Screening data as filed in PubChem.
An excerpt weighted towards active compounds, which were near 1.7% of everything screened.
LMPTP inh = LMPTP (human) inhibition; inhibition, % at 20 µM; P24666; AID 651560; recombinant LMPTP-A, OMFP fluorogenic substrate, fluorescence intensity; 360,000 compounds, 0.22% hits;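 active = compounds that cut the enzyme signal by at least half of the control window in the single-dose screen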;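 note: plate controls were DMSO wells with enzyme plus substrate for no effect and substrate without enzyme for full effect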
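Assay system: LMPTP-A enzyme. Input: 0.625 nM LMPTP-A final. Probe or stimulus: 400 µM OMFP. Compound dosing: single 20 µM dose. Schedule: 50 min dark incubation at room temperature. Detection: fluorescence intensity of OMFP turnover product. Read-out: percent inhibition versus substrate-only and uninhibited controls. Benchmarks: no-enzyme low control, uninhibited high control.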
DNMT1 block = inhibitors of human DNMT1. inhibition (reported as % activation of signal), % at 10 µM. DNMT1 molecular beacon, Hinp1I cleavage, fluorescence. 360,000 compounds, 0.83% hits. AID 588458. P26358; in the data active = inhibition above about 50%
Target sequence (P26358 504-1616 limits assumed): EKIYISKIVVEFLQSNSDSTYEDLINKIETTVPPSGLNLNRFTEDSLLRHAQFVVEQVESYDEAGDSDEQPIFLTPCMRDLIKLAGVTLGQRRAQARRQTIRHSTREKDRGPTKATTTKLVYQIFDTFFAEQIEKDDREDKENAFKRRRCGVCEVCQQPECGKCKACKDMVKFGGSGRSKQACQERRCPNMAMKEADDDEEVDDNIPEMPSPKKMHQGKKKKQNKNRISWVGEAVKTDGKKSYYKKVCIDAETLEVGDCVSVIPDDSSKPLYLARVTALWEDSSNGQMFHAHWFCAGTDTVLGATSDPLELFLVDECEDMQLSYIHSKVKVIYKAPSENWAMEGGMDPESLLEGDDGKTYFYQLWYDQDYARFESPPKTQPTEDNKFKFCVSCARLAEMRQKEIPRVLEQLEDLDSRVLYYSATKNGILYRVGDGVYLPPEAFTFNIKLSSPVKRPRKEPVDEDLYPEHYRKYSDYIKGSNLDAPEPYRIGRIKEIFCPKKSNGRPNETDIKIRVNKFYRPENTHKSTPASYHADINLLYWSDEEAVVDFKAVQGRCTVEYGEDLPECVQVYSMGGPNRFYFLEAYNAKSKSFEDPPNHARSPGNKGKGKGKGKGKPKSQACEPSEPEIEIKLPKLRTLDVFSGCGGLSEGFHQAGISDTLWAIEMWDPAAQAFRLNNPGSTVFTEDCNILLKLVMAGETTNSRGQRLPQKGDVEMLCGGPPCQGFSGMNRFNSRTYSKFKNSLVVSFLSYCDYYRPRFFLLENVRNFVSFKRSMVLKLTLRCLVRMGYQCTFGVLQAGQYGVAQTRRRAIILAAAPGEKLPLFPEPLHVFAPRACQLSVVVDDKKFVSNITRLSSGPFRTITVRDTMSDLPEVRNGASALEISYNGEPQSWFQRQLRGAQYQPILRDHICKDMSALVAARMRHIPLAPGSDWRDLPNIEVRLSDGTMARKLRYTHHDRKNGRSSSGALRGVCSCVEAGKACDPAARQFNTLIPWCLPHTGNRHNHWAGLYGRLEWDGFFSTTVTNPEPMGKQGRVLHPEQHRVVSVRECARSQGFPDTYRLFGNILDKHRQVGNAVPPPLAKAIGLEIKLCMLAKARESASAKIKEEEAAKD
SUMO1 PPI mod = alters human SUMO1 binding to SIM partners. P63165. SUMO1 binding to a labelled peptide, TR-FRET, 1 h. inhibition, % at 20 µM. 360,000 compounds, 0.33% hits; in the data active = inhibition above about 37%
STEP inh = inhibitors of human striatal-enriched phosphatase STEP; 360,000 compounds, 0.25% hits; recombinant STEP, OMFP fluorogenic substrate, fluorescence; inhibition, % at 20 µM;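 active = inhibition at 20 µM, scaled per plate between control wells, above about 37%, limit read from the data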;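 note: 0% = DMSO with enzyme and substrate and 100% = substrate only without enzyme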
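Material: STEP (striatal-enriched tyrosine phosphatase) enzyme, cell-free; Compound dosing: 20 µM single dose in 1% DMSO; Technique: fluorescence read at 480 nm ex / 540 nm em; Times: reaction 20 min, ambient temperature; Medium: 50 mM Bis-Tris pH 6.0 with 2.5 mM DTT and 0.005% Tween 20; Also added: OMFP at 25 µM.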
Scp1 inh = Scp-1 (human) phosphatase inhibition | inhibition, % at 20 µM | 340,000 compounds, 0.88% hits | Q9GZU7 | Recombinant Scp1, phosphopeptide, malachite green phosphate absorbance | AID 493091;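 active = inhibition above about 50% at 20 µM, limit read from the data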;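 note: plate controls were DMSO wells with enzyme for no effect and wells lacking enzyme for full effect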
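Test system: SCP-1 phosphatase catalytic domain, residues 76-261; measured by: colorimetric phosphate reagent with accelerator and stabiliser, absorbance at 630 nm; timing: enzyme reaction 45 min at room temperature, colour 5 min, stabilisation 30 min; also added: Phosphorylated 17-residue peptide substrate; compound dosing: one concentration, 20 µM, with 1.0% DMSO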
* marks the source's active call; other numbers are inactive results; i = inactive; nt = not tested or not shown; + = active, no number.

SMILES	LMPTP inh	DNMT1 block	SUMO1 PPI mod	STEP inh	Scp1 inh
COc1ccccc1OCC(=O)NCCS(=O)(=O)N1CCN(c2ccccc2)CC1	1.2	-0.9	7.8	0.7	-0.1
CC[n+]1c(C)sc2c(C)cc(C)cc21	-1.6	-1.4	2.1	-4.2	0.0
O=C(c1ccccc1)c1ccc[nH]1	0.9	0.9	-3.8	-4.2	-1.0
COc1ccc(S(=O)(=O)NCc2cccs2)cc1	10.7	16.0	-2.7	55.1*	58.9*
O=S(=O)(O)c1cc(O)c2ccc(Nc3ccccc3)cc2c1	92.5*	100.0*	82.6*	98.7*	99.5*
O=C(N/N=C/c1ccc([N+](=O)[O-])s1)c1ccncc1	-0.9	-8.8	-27.7	3.0	-6.7
COc1ccc(Cl)cc1NC(=O)CSc1cccc[n+]1[O-]	-1.2	-0.5	5.2	1.5	2.6
C(=C\c1nc(N2CCCCCC2)c2ccccc2n1)/c1ccccc1	55.5*	-6.5	-0.7	3.3	2.4
O=C(Nc1ccc(S(=O)(=O)N2CCOCC2)cc1)c1ccc([N+](=O)[O-])cc1Cl	0.7	-1.3	-29.6	0.0	-11.4
CCn1cc(/C=C/c2cc[n+](C)cc2)c2ccccc21	1.2	26.2	-124.9	-13.5	67.5*
Cn1c(N)c(C(=O)COC(=O)c2cc3ccccc3cc2O)c(=O)n(C)c1=O	2.3	-18.6	50.7*	4.4	-19.1
Cc1cccc(N2CCN(C(=O)CN3C(=O)NC(C)(C)C3=O)CC2)c1C	-1.5	0.3	-2.6	-3.0	-7.4
COc1cccc(-c2nnc3n2N=C(c2cccc(Br)c2)CS3)c1	-2.9	28.6	49.4*	-1.0	-4.6
COc1ccc([C@H]2CC(=O)C=C(C#CC(C)(C)C)C2)cc1	2.3	2.3	-17.5	0.3	-11.3
O=C(c1cccs1)N1C[C@@H](O)[C@H](n2cc(-c3ccc(F)cc3)nn2)C[C@@H]1c1ccc(Cl)cc1	2.0	-3.7	6.3	0.5	nt
CN(C)CCCNc1c2ccccc2nc2ccccc12	43.9	48.1	-67.8	2.4	-4.4
N#CC1(Nc2ccc(Br)cc2)CCCC1	-0.9	1.6	-4.5	-2.2	-9.5
CCOC(=O)C1CCCN(C(=O)c2ccc3sccc3c2)CC1 (configuration not stated)	2.2	5.7	-1.1	3.4	nt
CC(=O)N1C[C@H]2CON(C)[C@H]2C[C@H]1c1cccc(-c2ccccc2C)c1	-2.1	3.3	-0.7	1.8	-8.3
Cc1cc(C)c(S(=O)(=O)NCc2ccccn2)c(C)c1	-0.8	1.3	0.3	-1.0	-11.5
O=C(O)C1Nc2c(O)cccc2C2C=CCC12 (configuration not stated)	74.4*	102.9*	26.1	16.5	70.9*
Cc1ccccc1-c1nc(S(=O)(=O)c2ccccc2)c(NCCN2CCOCC2)o1	-2.3	-6.2	-0.7	-0.7	nt
O=C(O)c1ccc(N/N=C/c2ccc(OC(=O)c3cccc(Cl)c3)cc2)cc1	9.6	7.1	61.1*	0.7	39.9
Cc1csc(-c2cc(C(=O)NCc3ccc(F)cc3)n[nH]2)c1	1.3	0.2	4.0	0.1	nt
Cc1ccc(NC(=O)CSc2nc3ccccc3c3nc(CCc4c(C)n[nH]c4C)nn23)cc1F	-2.0	-19.8	42.5*	-13.1	-1.2
SMILES	LMPTP inh	DNMT1 block	SUMO1 PPI mod	STEP inh	Scp1 inh
CC(C)N1C(=O)S/C(=C\c2ccc(-c3ccc(Cl)c(C(=O)O)c3)o2)C1=O	-0.5	28.7	-8.1	8.7	67.6*
CCn1cc(C(=O)O)c(=O)c2cnc(N3CCN(C(=S)Nc4ccccc4Cl)CC3)nc21	51.4*	-0.1	8.0	4.8	2.5
CC(=O)Nc1cccc(-c2ccnc3c2CC(C(=O)NCC2CCOCC2)O3)c1 (configuration not stated)	-1.7	-3.4	8.7	-1.8	nt
COc1ccc2cc1Oc1ccc(cc1)CC1c3c(cc(OC)c4c3Oc3cc5c(cc3O4)CCNC5C2)CCN1C (configuration not stated)	77.2*	-31.5	-26.6	1.3	-1.4
CC(=O)OCC[C@H](NS(=O)(=O)OCC(Cl)(Cl)Cl)c1ccccc1	0.5	4.4	3.1	-0.2	-0.2
COc1ccc(S(=O)(=O)N(C)C)cc1NC(=O)COC(=O)C1CC1	-1.1	2.1	-0.7	3.1	-0.1
Oc1ccc(/C=N/Nc2cc(N3CCCC3)nc(N3CCCC3)n2)cc1	9.1	-7.6	6.1	9.8	-11.6
CCOC(=O)c1c(C)nc2sc3c(=O)n(-c4ccc(C)cc4)cnc3c2c1-c1ccc(OC)cc1	-0.9	9.2	40.4*	-3.7	-4.9
COc1ccc(NC(=O)Cc2ccc(Cl)cc2)cc1S(=O)(=O)N1CCCCC1	-0.3	-1.0	-5.1	0.2	-2.2
C#CCOc1ccc(/C=C2/C(=O)N(c3cccc(C(=O)O)c3)N=C2C)cc1OC	1.6	43.0	34.6	7.1	58.1*
CC(C)(CN1CCc2ccccc2C1)NS(=O)(=O)c1ccc(Cl)cc1	1.9	-2.6	44.6*	0.5	-5.2
Cc1ccc(-n2c(=O)[nH]c3c(C(N)=O)nc(C(C)C)nc32)cc1	0.1	-0.4	-1.0	-2.2	-9.0
Nc1nc(=S)c2ncn(C3OC(CO)C(O)C3O)c2[nH]1 (configuration not stated)	26.1	79.6*	19.1	42.6*	76.7*
CC(/C=C1\N=C(SCc2ccccc2Cl)SC1=O)=C\c1ccccc1	2.0	101.4*	-0.3	-2.0	-5.0
CC(C)C(C(=O)O)N1C(=O)/C(=C/c2cccn2C)SC1=S (configuration not stated)	5.1	9.8	-28.6	0.6	-10.5
Cn1c(CC(=O)NNC(=O)c2ccc(F)cc2Cl)nc2ccccc21	-0.5	-0.3	43.5*	2.3	-7.6
CCOC(=O)Cc1cc(=O)n(-c2nc3ccccc3s2)[nH]1	0.4	6.9	38.2*	2.1	-4.8
CCN(C(=O)CSc1nncn1-c1ccccc1)C1CCS(=O)(=O)C1 (configuration not stated)	-7.1	-1.6	-40.2	-0.4	-3.4
CCn1cc(C(=O)O)c(=O)c2cc(F)c(N3CCN(C(=S)NC(=O)c4ccc(Br)cc4)CC3)cc21	60.8*	-1.8	24.5	3.1	-7.2
O=C(O)CCNc1ccc(NCCC(=O)O)c2c1C(=O)c1ccccc1C2=O	72.0*	96.5*	60.3*	95.7*	86.2*
NC(c1csc(NC(=O)Nc2ccc(OC(F)(F)F)cc2)n1)C1CCCCC1 (configuration not stated)	-2.6	-1.7	-84.3	-1.7	nt
O=C(Nc1ccc(F)cc1F)c1noc2c1CCC2	13.6	88.3*	4.2	21.7	78.6*
O=C(N/N=C/c1ccc([N+](=O)[O-])s1)c1cccc(Br)c1	74.5*	20.5	-5.8	55.4*	96.5*
O=C(CCCn1c(SCC(=O)c2ccc(O)c(O)c2)nc2ccccc2c1=O)NCC1CCCO1 (configuration not stated)	51.3*	6.7	6.1	1.8	-5.8
Cc1nc(N)nc(N)c1/C=C/C(C)(C)c1ccc(Cl)cc1	80.8*	0.2	4.8	5.8	6.3
Cc1ccc(NC(=O)C2(C)CCN2C(=O)C2CCCCC2)cc1C (configuration not stated)	-1.0	-1.6	6.4	2.5	nt
